Source: PMC2822702 (Biochimica et biophysica acta, 2009)

How the values were obtained:
wt Bid = target: T1, wt Bid (Mus musculus, UniProt P70444); test: ADIFAB fluorescence quenching; assay type: binding; settings: recombinant mouse wt Bid, ADIFAB 0.2 μM, room temperature
T1 sequence (P70444 1-195): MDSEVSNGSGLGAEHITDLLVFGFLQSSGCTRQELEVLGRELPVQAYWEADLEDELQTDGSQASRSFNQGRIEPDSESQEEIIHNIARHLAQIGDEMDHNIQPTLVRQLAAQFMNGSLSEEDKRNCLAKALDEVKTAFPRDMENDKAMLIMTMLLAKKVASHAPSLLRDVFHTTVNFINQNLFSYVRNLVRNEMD
Method in brief: (§1)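 Recombinant N-terminal His6-tagged mouse Bid was expressed in E. coli BL21(DE3)pLysS and purified on a chelating affinity column. ADIFAB at 0.2 μM in 10 mM Tris pH 8.0, 0.15 M NaCl, 1 mM EGTA was run alone or with Bid at 22–24 °C. Lipid ligand was titrated with excitation at 390 nm and emission read at 410–610 nm. Kd was taken from Stern–Volmer (F0/F) slopes.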

mouse liver mitochondria = test: Cell-free assay of cytochrome c release from isolated mitochondria; assay type: biochemical; settings: for release of cytochrome c: 200 nM full-length recombinant Bid protein, no exogenous lysolipids, 15 min
Method in brief: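 They were incubated 15 min at 22 °C with 200 nM recombinant full-length mouse Bid plus 2 μM LPC-C16 added from ethanol, then pelleted. Supernatant cytochrome c was immunoblotted and quantified by densitometry (n=3, t-test), with controls of 500 μM LPC-C16 and no Bid.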

Bid R187E = target: T2, Bid R187E (Mus musculus, UniProt P70444, R187E); test: ADIFAB fluorescence quenching; assay type: binding; settings: recombinant mouse Bid R187E mutant, ADIFAB 0.2 μM, room temperature
T2 sequence (P70444 1-195 R187E): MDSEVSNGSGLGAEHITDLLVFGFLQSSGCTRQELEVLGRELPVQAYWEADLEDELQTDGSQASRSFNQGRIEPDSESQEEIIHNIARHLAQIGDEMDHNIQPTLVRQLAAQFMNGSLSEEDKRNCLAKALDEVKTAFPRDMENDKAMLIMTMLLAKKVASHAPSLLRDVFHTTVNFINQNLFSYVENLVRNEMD
Method in brief: as §1

Bid K157E = target: T3, Bid K157E (Mus musculus, UniProt P70444, K157E); test: ADIFAB fluorescence quenching; assay type: binding; settings: recombinant mouse Bid K157E mutant, ADIFAB 0.2 μM, room temperature
T3 sequence (P70444 1-195 K157E): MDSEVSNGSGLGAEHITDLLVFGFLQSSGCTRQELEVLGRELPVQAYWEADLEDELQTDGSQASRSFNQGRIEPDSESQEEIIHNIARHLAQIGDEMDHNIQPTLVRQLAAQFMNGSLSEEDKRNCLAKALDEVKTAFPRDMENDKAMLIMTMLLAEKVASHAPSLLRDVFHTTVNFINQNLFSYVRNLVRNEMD
Method in brief: as §1

[1] = test system: FSK7 mouse mammary epithelial cells; test: Anoikis of mammary epithelial cells expressing YFP-tagged Bid; assay type: cell-based; settings: FL Bid YFP over-expressed, 5 h detached
Method in brief: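 FSK7 cells were grown in DMEM/F-12 with 5 ng/ml EGF, 5 μg/ml insulin and 2% FCS at 37 °C, 5% CO₂. They were lipofected with C-terminal YFP-tagged full-length Bid or YFP alone. At 18 h post-transfection cells were detached onto polyHEMA for 5 h, cytospun, PFA-fixed and Hoechst-stained. Apoptosis was scored by nuclear morphology as mean ± SEM.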

Molecule: CCCCCCCCCCCCCCCC(=O)OC[C@@H](O)COP(=O)([O-])OCC[N+](C)(C)C [LPC-C16, 1-palmitoyl-LPC]
- Kd (wt Bid): ~4000 nM
- enhancement of cytochrome c release (mouse liver mitochondria; 2 μM LPC-C16 with 200 nM K157E FL Bid): much stronger enhancement
- increase in capacity of releasing cytochrome c (mouse liver mitochondria; 2 μM LPC-C16 with 200 nM R187E FL Bid): ~2 fold
- increase in capacity of releasing cytochrome c (mouse liver mitochondria; 2 μM LPC-C16 with 200 nM wt FL Bid): ~2 fold
- Kd (Bid R187E): 5500 nM
- Kd (Bid K157E): ~4000 nM

Molecule: CCCCCCCC/C=C\CCCCCCCC(=O)OC[C@@H](O)COP(=O)(O)OCC(O)CO (stereo partly drawn) [LPG-C18, 1-oleyl-LPG]
- Kd (wt Bid): 80 nM
- Kd (Bid R187E): 100 nM
- Kd (Bid K157E): 200 nM

Molecule: monolysocardiolipin [MCL]
- Kd (wt Bid): 1300 nM
- Kd (Bid R187E): ~1400 nM
- Kd (Bid K157E): 1800 nM

B1: wt Bid: recombinant full-length wild type mouse Bid with N-terminal six-histidine tag (protein, UniProt P70444 1-195, looked up)
chain: MDSEVSNGSGLGAEHITDLLVFGFLQSSGCTRQELEVLGRELPVQAYWEADLEDELQTDGSQASRSFNQGRIEPDSESQEEIIHNIARHLAQIGDEMDHNIQPTLVRQLAAQFMNGSLSEEDKRNCLAKALDEVKTAFPRDMENDKAMLIMTMLLAKKVASHAPSLLRDVFHTTVNFINQNLFSYVRNLVRNEMD
modifications: full-length N-terminal His6 tag
- release of cytochrome c (mouse liver mitochondria): some release of cytochrome c

B2: R187E Bid: recombinant mouse Bid, arginine 187 replaced by glutamic acid (protein, UniProt P70444 1-195, looked up, variant R187E)
BH3-interacting domain death …: MDSEVSNGSGLGAEHITDLLVFGFLQSSGCTRQELEVLGRELPVQAYWEADLEDELQTDGSQASRSFNQGRIEPDSESQEEIIHNIARHLAQIGDEMDHNIQPTLVRQLAAQFMNGSLSEEDKRNCLAKALDEVKTAFPRDMENDKAMLIMTMLLAKKVASHAPSLLRDVFHTTVNFINQNLFSYVENLVRNEMD
- release of cytochrome c (mouse liver mitochondria): some release of cytochrome c

B3: K157E Bid: recombinant mouse Bid, lysine 157 replaced by glutamic acid (protein, UniProt P70444 1-195, looked up, variant K157E)
BH3-interacting domain death …: MDSEVSNGSGLGAEHITDLLVFGFLQSSGCTRQELEVLGRELPVQAYWEADLEDELQTDGSQASRSFNQGRIEPDSESQEEIIHNIARHLAQIGDEMDHNIQPTLVRQLAAQFMNGSLSEEDKRNCLAKALDEVKTAFPRDMENDKAMLIMTMLLAEKVASHAPSLLRDVFHTTVNFINQNLFSYVRNLVRNEMD
- release of cytochrome c (mouse liver mitochondria): did not release cytochrome c

B4: R187E Bid YFP: C-terminal YFP-tagged full-length mouse Bid R187E expressed by transfection (protein, UniProt P70444 1-195, looked up, variant R187E)
chain: MDSEVSNGSGLGAEHITDLLVFGFLQSSGCTRQELEVLGRELPVQAYWEADLEDELQTDGSQASRSFNQGRIEPDSESQEEIIHNIARHLAQIGDEMDHNIQPTLVRQLAAQFMNGSLSEEDKRNCLAKALDEVKTAFPRDMENDKAMLIMTMLLAKKVASHAPSLLRDVFHTTVNFINQNLFSYVENLVRNEMD
modifications: full-length C-terminal YFP tag
- sensitisation to anoikis compared with wt Bid [1]: no difference

B5: wt Bid YFP: C-terminal YFP-tagged full-length wild type mouse Bid expressed by transfection (protein, UniProt P70444 1-195, looked up)
chain: MDSEVSNGSGLGAEHITDLLVFGFLQSSGCTRQELEVLGRELPVQAYWEADLEDELQTDGSQASRSFNQGRIEPDSESQEEIIHNIARHLAQIGDEMDHNIQPTLVRQLAAQFMNGSLSEEDKRNCLAKALDEVKTAFPRDMENDKAMLIMTMLLAKKVASHAPSLLRDVFHTTVNFINQNLFSYVRNLVRNEMD
modifications: full-length C-terminal YFP tag
- apoptosis (cell death) after detachment ([1]; nuclear morphology): around 85%

B6: K157E Bid YFP: C-terminal YFP-tagged full-length mouse Bid K157E expressed by transfection (protein, UniProt P70444 1-195, looked up, variant K157E)
chain: MDSEVSNGSGLGAEHITDLLVFGFLQSSGCTRQELEVLGRELPVQAYWEADLEDELQTDGSQASRSFNQGRIEPDSESQEEIIHNIARHLAQIGDEMDHNIQPTLVRQLAAQFMNGSLSEEDKRNCLAKALDEVKTAFPRDMENDKAMLIMTMLLAEKVASHAPSLLRDVFHTTVNFINQNLFSYVRNLVRNEMD
modifications: full-length C-terminal YFP fusion
- sensitisation to anoikis compared with wt Bid [1]: no difference
